Laboratory results as given in ChEMBL document CHEMBL2016555, “4-Methoxy-N-[2-(trifluoromethyl)biphenyl-4-ylcarbamoyl]nicotinamide: A Potent and Selective Agonist of S1P1” (ACS Med Chem Lett, 2011).
Converted amounts (≈) assume the structure as drawn.

What was measured:
[1] = Solubility of the compound in 0.01 M aqueous HCl; format: physicochemical
[2] = Intrinsic clearance in rat liver microsomes after 30 mins; format: ADME, Microsome; settings: read-out: CLH
[3] = Solubility of the compound in simulated intestinal fluid; format: physicochemical
[4] = Efflux ratio of apparent permeability across pig LLC-PK1 cells; format: ADME, cell-based, Sus scrofa
Method in brief: (§1)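 Permeability across porcine proximal tubule LLC-PK1 cell monolayers; apparent permeability (Papp) and efflux ratio determined.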

Rattus norvegicus = test: Immunosuppressive activity in Lewis rat assessed as change in peripheral lymphocyte count at 1 mg/kg, po after 24 hrs relative to vehicle treated control; format: functional
Method in brief: (§2)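 Female Lewis rats (N = 5/group) given one oral dose of 1 mg/kg (20% captisol, 1% HPMC, 1% pluronic F68, pH 2.1 with MSA); blood lymphocyte count and total plasma compound measured at 24 h; POC vs vehicle, ANOVA/Dunnett's test.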

[5] = biological target: T1, Sphingosine 1-phosphate receptor 1 (Homo sapiens, UniProt P21453); test: Agonist activity at human S1P1 expressed in U2OS cells coexpressing eGFP assessed as receptor internalization after 1 hr by microscopic analysis relative to 1-(4-(6-benzylbenzofuran-2-yl)-3-fluorobenzyl)azetidine-3-carboxylic acid; format: functional, cell-based
T1 sequence (P21453 whole entry, the tested form may be a part): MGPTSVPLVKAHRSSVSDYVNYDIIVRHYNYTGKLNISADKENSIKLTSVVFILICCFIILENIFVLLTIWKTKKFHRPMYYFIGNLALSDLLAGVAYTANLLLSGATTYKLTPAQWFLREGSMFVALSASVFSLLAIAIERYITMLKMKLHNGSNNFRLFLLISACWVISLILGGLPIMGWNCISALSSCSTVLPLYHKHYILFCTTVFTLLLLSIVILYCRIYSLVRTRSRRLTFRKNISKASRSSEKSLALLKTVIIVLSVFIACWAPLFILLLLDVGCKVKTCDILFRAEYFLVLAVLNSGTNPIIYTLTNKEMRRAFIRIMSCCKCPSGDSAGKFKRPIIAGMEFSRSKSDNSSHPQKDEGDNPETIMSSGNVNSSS
Method in brief: (§3)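 Human S1P1–eGFP fusion protein expressed in U2OS cells; agonism read as receptor internalization; EC50 derived, efficacy expressed relative to 1-(4-(6-benzylbenzofuran-2-yl)-3-fluorobenzyl)azetidine-3-carboxylic acid at 1.0 μM.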

[6] = Plasma concentration in Lewis rat at 1 mg/kg, po at 24 hrs; format: ADME, organism-based; set-up: dose 1 mg/kg, route oral; settings: Lewis, plasma; method in brief: as §2
[7] = Solubility of the compound in phosphate buffer saline at pH 7.4; format: physicochemical; settings: phosphate buffered saline
[8] = biological target: T1, Sphingosine 1-phosphate receptor 1; test: Agonist activity at human S1P1 expressed in U2OS cells coexpressing eGFP assessed as receptor internalization after 1 hr by microscopic analysis; format: functional, cell-based; method in brief: as §3
[9] = Apparent permeability across pig LLC-PK1 cells; format: ADME, cell-based, Sus scrofa; method in brief: as §1

| Compound | solubility [1] | microsomal CLint [2] | solubility [3] | efflux ratio [4] | Activity (Rattus norvegicus) | Efficacy [5] | concentration at 24 h [6] | solubility [7] | EC50 [8] | Papp [9] |
| --- | --- | --- | --- | --- | --- | --- | --- | --- | --- | --- |
| COc1ccccc1C(=O)NC(=O)Nc1ccc(-c2ccccn2)c(C(F)(F)F)c1 | 28 µg/mL (≈ 67.4 µM) | 15 µL/min/mg | 8.5 µg/mL (≈ 20.5 µM) | 1.1 | -14% | 110% | 13 ng/mL | 19 µg/mL (≈ 45.7 µM) | 13 nM | 7.4 ×10⁻⁶ cm/s |
| COc1ccccc1C(=O)NC(=O)Nc1ccc(OCC(F)(F)F)c(C(F)(F)F)c1 | < 1 µg/mL | 25 µL/min/mg | 2.2 µg/mL (≈ 5.04 µM) |  | 4% | 83% | 1 ng/mL | < 1 µg/mL | 6.8 nM | < 1 ×10⁻⁶ cm/s |
| COc1ccccc1C(=O)NC(=O)Nc1ccc(N2CCCCC2)c(Cl)c1 | 3.6 µg/mL (≈ 9.28 µM) | 36 µL/min/mg | 8.5 µg/mL (≈ 21.9 µM) |  |  | 120% |  | < 1 µg/mL | 230 nM | < 1 ×10⁻⁶ cm/s |
| COc1ccccc1C(=O)NC(=O)Nc1ccc(-c2nccs2)c(C(F)(F)F)c1 | 1.1 µg/mL (≈ 2.61 µM) | 33 µL/min/mg | 12 µg/mL (≈ 28.5 µM) | 1.4 | -18% | 130% | 1 ng/mL | < 1 µg/mL | 38 nM | 12 ×10⁻⁶ cm/s |
| COc1ccccc1C(=O)NC(=O)Nc1ccc(N2CCCCC2)c(C(F)(F)F)c1 | 3 µg/mL (≈ 7.12 µM) | 26 µL/min/mg | 4.1 µg/mL (≈ 9.73 µM) |  |  | 120% |  | < 1 µg/mL | 13 nM | < 1 ×10⁻⁶ cm/s |
